# Experimental data: ChEMBL document CHEMBL4196141, “Improved Antibacterial Activity of the Marine Peptide N6 against Intracellular Salmonella Typhimurium by Conjugating with the Cell-Penetrating Peptide Tat11 via a Cleavable Linker” (J Med Chem, 2018)
# Active and inactive are the calls of the source. The calls are words filed in the database; no cut-off is given here.
# What was measured:
# Salmonella typhimurium [1] = test: Antibacterial activity against Salmonella typhimurium ATCC 14028 using 1 hr cathepsin B pre-treated compound followed by incubation for 16 to 18 hrs at pH 5 by broth microdilution method; format: functional, Salmonella enterica subsp. enterica serovar Typhimurium; settings: Salmonella enterica
# How it was run: (§1)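 Cathepsin B (bovine spleen, 10 µg/mL) was added for 1 h at 37 °C, and the reaction was stopped with 9 volumes of MHB. MIC was then run by broth microdilution (5 × 10^5 CFU/mL, 16–18 h, 37 °C) in medium adjusted to pH 5.0.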
# Salmonella typhimurium [2] = test: Antibacterial activity against Salmonella typhimurium ATCC 14028 infected in ICR mouse model of peritonitis assessed as reduction colony forming units in total peritoneal fluids at 1 umol/kg, ip dosed at 2 hrs post infection and measured after 10 hrs post dose; format: functional, Salmonella enterica subsp. enterica serovar Typhimurium
# How it was run: (§2)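 Six-week-old female ICR mice (six per group) received ip S. Typhimurium ATCC14028 (5 × 10^5 CFU, 0.5 mL). Peptide was given ip 2 h post-infection and mice were killed 10 h after treatment. Peritoneum was lavaged with 5 mL ice-cold PBS and total CFU counted. For intracellular CFU, pelleted cells were treated with 100 µg/mL gentamicin for 1 h at 37 °C, washed, lysed and plated. PBS served as negative control, ciprofloxacin as positive.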
# Salmonella typhimurium [3] = test: Antibacterial activity against Salmonella typhimurium ATCC 14028 using 1 hr cathepsin B pre-treated compound at pH 5 incubated for 16 to 18 hrs at by broth microdilution method; format: functional, Salmonella enterica subsp. enterica serovar Typhimurium; settings: Salmonella enterica; how it was run: as §1
# Salmonella typhimurium [4] = test: Antibacterial activity against Salmonella typhimurium ATCC 14028 incubated for 16 to 18 hrs at pH 7.2 by broth microdilution method; format: functional, Salmonella enterica subsp. enterica serovar Typhimurium; settings: Salmonella enterica
# How it was run: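 Broth microdilution in MH broth. S. Typhimurium ATCC14028 was grown overnight at 37 °C to semi-log phase, pelleted, and diluted to OD600 0.01; final inoculum was 5 × 10^5 CFU/mL. Plates were incubated 16–18 h at 37 °C. MIC is the lowest peptide concentration with no visible growth. Data are in duplicate from at least two independent experiments.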
# Salmonella typhimurium [5] = test: Antibacterial activity against Salmonella typhimurium ATCC 14028 infected in ICR mouse model of peritonitis assessed as reduction colony forming units in intracellular fluids at 1 umol/kg, ip dosed at 2 hrs post infection and measured after 10 hrs post dose; format: functional, Salmonella enterica subsp. enterica serovar Typhimurium; how it was run: as §2
# Salmonella typhimurium [6] = test: Bactericidal activity against 2 hrs-gentamicin pre-exposed Salmonella typhimurium ATCC 14028 assessed as reduction colony forming units at 20 uM incubated for 10 hrs relative to marine peptide N6; format: functional, Salmonella enterica subsp. enterica serovar Typhimurium; parameters: scale not given: the % may be the effect or the level left
# How it was run: (§3)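 Macrophage protection assay. RAW264.7 cells (5 × 10^4/well, 24 h) were infected with S. Typhimurium ATCC14028 at MOI 10 for 1 h in DMEM/10% FBS, exposed to 100 µg/mL gentamicin for 2 h at 37 °C, and PBS-washed. Peptides in DMEM/10% FBS were added for 10 h. Cells were lysed with 0.1% Triton X-100 and CFU plated; log10 CFU reduction versus untreated cells. Three replicates; two independent experiments; one-way ANOVA with Tukey.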
# Salmonella typhimurium [7] = test: Bactericidal activity against 2 hrs-gentamicin pre-exposed Salmonella typhimurium ATCC 14028 assessed as reduction colony forming units at 50 uM incubated for 10 hrs relative to marine peptide N6; format: functional, Salmonella enterica subsp. enterica serovar Typhimurium; parameters: scale not given: the % may be the effect or the level left; how it was run: as §3
# [8] = Induction of hemolysis in mouse RBC at 100 uM incubated for 1 hrs at 37 degC; format: cell-based, Erythrocyte; settings: red blood cells (erythrocytes), read-out: Activity
# How it was run: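 Fresh mouse erythrocytes were washed three times in 0.9% NaCl, and an 8% suspension was incubated with peptide (2-fold dilutions, 100 to 0.3125 µM) for 1 h at 37 °C. Released hemoglobin was read at 540 nm. 1% Triton X-100 defined 100% lysis; polymyxin served as positive control and NaCl as negative.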
# Salmonella typhimurium [9] = test: Bactericidal activity against 2 hrs-gentamicin pre-exposed Salmonella typhimurium ATCC 14028 assessed as reduction colony forming units at 10 uM measured within 9 hrs; format: functional, organism-based; settings: Salmonella enterica subsp. enterica serovar Typhimurium
# How it was run: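 RAW264.7 cells in DMEM/10% FBS were infected with S. Typhimurium ATCC14028 at MOI 10 for 1 h, then given 100 µg/mL gentamicin for 2 h at 37 °C and washed. Cells were treated with 10 µM agent for 1, 3, 6, 9 and 12 h, lysed with 0.1% Triton X-100, and surviving intracellular bacteria were serially diluted and plated for CFU.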
# Salmonella typhimurium [10] = test: Antibacterial activity against Salmonella typhimurium ATCC 14028 infected in ICR mouse model of peritonitis assessed as mouse survival at 1 umol/kg, ip dosed at 0.5 and 8 hrs post infection and measured daily for 7 days
# Salmonella typhimurium [11] = test: Antibacterial activity against Salmonella typhimurium ATCC 14028 infected in ICR mouse model of peritonitis assessed as mouse survival at 1.5 umol/kg, ip dosed at 0.5 and 8 hrs post infection and measured daily for 7 days
# Salmonella typhimurium [12] = test: Antibacterial activity against Salmonella typhimurium ATCC 14028 infected in ICR mouse model of peritonitis assessed as reduction colony forming units in spleen at 1 to 2 umol/kg, ip dosed at 2 hrs post infection and measured after 10 hrs post dose relative to marine peptide N6; format: functional, Salmonella enterica subsp. enterica serovar Typhimurium; parameters: scale not given: the % may be the effect or the level left
# How it was run: (§4)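 Female ICR mice, six weeks old (six per group), were infected ip with S. Typhimurium ATCC14028 (5 × 10^5 CFU, 0.5 mL). Peptide was given ip at 1, 1.5 or 2 µmol/kg 2 h post-infection. Mice were killed 10 h after treatment, and kidneys and spleens were homogenized in sterile PBS for CFU counts of translocated bacteria. PBS-treated mice served as negative control, ciprofloxacin-treated mice as positive.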
# Salmonella typhimurium [13] = test: Bactericidal activity against 2 hrs-gentamicin pre-exposed Salmonella typhimurium ATCC 14028 assessed as reduction colony forming units at 20 uM incubated for 10 hrs; format: functional, Salmonella enterica subsp. enterica serovar Typhimurium; how it was run: as §3
# Salmonella typhimurium [14] = test: Antibacterial activity against Salmonella typhimurium ATCC 14028 assessed as time duration for reduction in growth using cathepsin B pre-treated compound at 1 to 2 MIC incubated for 1 to 24 hrs by time kill assay; format: functional, Salmonella enterica subsp. enterica serovar Typhimurium
# How it was run: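 Time-kill of cathepsin B-pretreated peptide (1 h, 37 °C, pH 5 buffer). Mid-log S. Typhimurium at 10^5 CFU/mL was exposed to 1× and 2× MIC at 37 °C with shaking at 250 rpm. Samples were taken every 2 h, serially diluted and plate-counted. N6 and ciprofloxacin served as controls.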
# Salmonella typhimurium [15] = test: Bactericidal activity against 2 hrs-gentamicin pre-exposed Salmonella typhimurium ATCC 14028 assessed as reduction colony forming units at 50 uM incubated for 10 hrs; format: functional, Salmonella enterica subsp. enterica serovar Typhimurium; how it was run: as §3
# Salmonella typhimurium [16] = test: Antibacterial activity against Salmonella typhimurium ATCC 14028 infected in ICR mouse model of peritonitis assessed as reduction colony forming units in kidney at 1 to 2 umol/kg, ip dosed at 2 hrs post infection and measured after 10 hrs post dose relative to marine peptide N6; format: functional, Salmonella enterica subsp. enterica serovar Typhimurium; parameters: scale not given: the % may be the effect or the level left; how it was run: as §4
# [17] = Cytotoxicity in mouse RAW264.7 assessed as cell survival at 100 uM incubated for 8 hrs by MTT assay; format: cell-based; settings: RAW264.7 cells, read-out: Survival
# How it was run: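 RAW264.7 cells seeded at 2.5 × 10^4 cells/well, cultured 24 h, then exposed for 8 h to 2-fold dilutions from 100 to 0.625 µM. MTT at 5 mg/mL added for 4 h, formazan dissolved in DMSO, absorbance read at 570 nm. Untreated cells served as control. Samples run in triplicate.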
# [18] = Drug internalization in mouse RAW264.7 using FITC-labeled compound at 2 uM pre-incubated for 1 hr with clathrin-mediated endocytosis inhibitor chlorpromazine followed by compound addition and subsequent incubation for 2 hrs by flow cytometry; format: ADME, cell-based; settings: raw264.7, 2 h
# How it was run: (§5)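 RAW264.7 cells were pretreated 1 h at 37 °C with 3 mM amiloride, 20 µM nocodazole, 6 µg/mL chlorpromazine or 5 mM MβCD. FITC-labeled peptide was then added for 2 h at 37 °C. Extracellular fluorescence was quenched with 0.4% Trypan blue and intracellular fluorescence read by flow cytometry against an untreated control.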
# [19] = Drug internalization in mouse RAW264.7 using FITC-labeled compound at 2 uM pre-incubated for 1 hr with lipid rafts disruptor methyl-beta-cyclodextrin followed by compound addition and subsequent incubation for 2 hrs by flow cytometry; format: ADME, cell-based; settings: raw264.7, 2 h; how it was run: as §5
# [20] = Drug internalization in mouse RAW264.7 using FITC-labeled compound at 2 uM pre-incubated for 1 hr with tubulin polymerization inhibitor nocodazole followed by compound addition and subsequent incubation for 2 hrs by flow cytometry; format: ADME, cell-based; settings: raw264.7, 2 h; how it was run: as §5
# [21] = Drug localisation in cytosol of mouse RAW264.7 using FITC-labeled compound at 5 uM incubated for 2 hrs by confocal microscopy; format: ADME, cell-based
# How it was run: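 RAW264.7 cells were plated for 18 h at 37 °C, then given 5 µM FITC or FITC-labeled peptide for 2 h. Nuclei were stained with Hoechst 33342 and membranes with FM 4-64 (each 5 µg/mL) for 30 min at 37 °C. Cells were PBS-washed and imaged by confocal fluorescence microscopy.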
# [22] = Drug internalization in mouse RAW264.7 using FITC-labeled compound at 2 uM pre-incubated for 1 hr with macropinocytosis inhibitor amiloride followed by compound addition and subsequent incubation for 2 hrs by flow cytometry; format: ADME, cell-based; settings: raw264.7, 2 h; how it was run: as §5
# [23] = Drug internalization in mouse RAW264.7 using FITC-labeled compound at 2 uM incubated for 2 hrs at 4 degC by flow cytometry; format: ADME, cell-based; settings: raw264.7, 2 h
structure (smiles),measurement,setting,value
CC(C)[C@H](NC(=O)CCCCCN1C(=O)CC(SC[C@H](N)C(=O)N[C@@H](Cc2ccc(O)cc2)C(=O)NCC(=O)N[C@@H](CCCNC(=N)N)C(=O)N[C@@H](CCCCN)C(=O)N[C@@H](CCCCN)C(=O)N[C@@H](CCCNC(=N)N)C(=O)N[C@@H](CCCNC(=N)N)C(=O)N[C@@H](CCC(N)=O)C(=O)N[C@@H](CCCNC(=N)N)C(=O)N[C@@H](CCCNC(=N)N)C(=O)N[C@@H](CCCNC(=N)N)C(=O)O)C1=O)C(=O)N[C@@H](CCCNC(N)=O)C(=O)Nc1ccc(COC(=O)NCC(=O)N[C@@H](Cc2ccccc2)C(=O)N[C@@H](C)C(=O)N[C@@H](Cc2c[nH]c3ccccc23)C(=O)N[C@@H](CC(N)=O)C(=O)N[C@H](C(=O)N[C@H]2CSSC[C@@H](C(=O)N[C@@H](Cc3cnc[nH]3)C(=O)N[C@@H](CCCNC(=N)N)C(=O)N[C@@H](CCCNC(=N)N)C(=O)N[C@@H](C)C(=O)N[C@@H](CC(N)=O)C(N)=O)NC(=O)[C@H](C(C)C)NC(=O)[C@H](CCCNC(=N)N)NC(=O)[C@H](C(C)C)NC(=O)CNC(=O)[C@H](CC(N)=O)NC(=O)[C@H](CCCNC(=N)N)NC(=O)[C@H](Cc3ccc(O)cc3)NC(=O)[C@H](C(C)C)NC2=O)C(C)C)cc1 (some centres undefined),MIC,Salmonella typhimurium [1],3.4 µM
same,Activity,Salmonella typhimurium [2],3.46 log10CFU
same,MIC,Salmonella typhimurium [3],1.7 µM
same,MIC,Salmonella typhimurium [4],13.6 µM
same,Activity,Salmonella typhimurium [5],2.04 log10CFU
same,Activity,Salmonella typhimurium [6],98.9%
same,Activity,Salmonella typhimurium [7],98.6%
same,"hemolysis at 1 h, 100 µM",[8],4.6%
same,Activity,Salmonella typhimurium [9],Active
same,Activity,Salmonella typhimurium [10],83.3%
same,Activity,Salmonella typhimurium [11],100%
same,Activity,Salmonella typhimurium [12],241%
same,Activity,Salmonella typhimurium [13],2.54 log10CFU
same,Time,Salmonella typhimurium [14],<=2 hr
same,Activity,Salmonella typhimurium [15],3.29 log10CFU
same,Activity,Salmonella typhimurium [16],241%
same,"viability at 8 h, 100 µM",[17],64.3%
N=C(N)NCCC[C@H](NC(=O)[C@H](CCCNC(=N)N)NC(=O)[C@H](CCCNC(=N)N)NC(=O)[C@H](CCC(N)=O)NC(=O)[C@H](CCCNC(=N)N)NC(=O)[C@H](CCCNC(=N)N)NC(=O)[C@H](CCCCN)NC(=O)[C@H](CCCCN)NC(=O)[C@H](CCCNC(=N)N)NC(=O)CNC(=O)[C@@H](N)Cc1ccc(O)cc1)C(=O)O,MIC,Salmonella typhimurium [4],> 82.1 µM
same,Drug uptake,[18],Not Active
same,Drug uptake,[19],Not Active
same,Drug uptake,[20],Active
same,Drug uptake,[21],Active
same,Drug uptake,[22],Not Active
same,Drug uptake,[23],Not Active
